An excerpt weighted towards active compounds, which were near 2.5% of everything screened.
HTRA1 inh = inhibitors of human serine peptidase HTRA1. recombinant HTRA1, FP-rhodamine activity-based probe, fluorescence polarization. inhibition, % at 5.96 µM. actives 0.5% (n = 340,000). AID 504803; in the data active means inhibition above about 36%
TCR CD3 inh = inhibitors of human TCR-CD3 interaction; TAMRA-labeled TCR probe fluorescence, biochemical; inhibition, % at 9.4 µM; actives 0.37% (n = 360,000); AID 651800; in the data active means inhibition above about 19%;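 further: recombinant mutant TCR 2C K166C tagged with TAMRA read by polarization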
SIAE primary = human SIAE inhibition, primary screen | actives 0.69% (n = 370,000) | Q9HAT2 | inhibition, % at 9.66 µM | SIAE FP-Rh probe binding, fluorescence polarization | AID 1053197;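 active means inhibition above a cutoff: mean of compounds within the control limits plus 3 SD of those, cut at about 17% in these data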
Target sequence (Q9HAT2 whole entry, looked up): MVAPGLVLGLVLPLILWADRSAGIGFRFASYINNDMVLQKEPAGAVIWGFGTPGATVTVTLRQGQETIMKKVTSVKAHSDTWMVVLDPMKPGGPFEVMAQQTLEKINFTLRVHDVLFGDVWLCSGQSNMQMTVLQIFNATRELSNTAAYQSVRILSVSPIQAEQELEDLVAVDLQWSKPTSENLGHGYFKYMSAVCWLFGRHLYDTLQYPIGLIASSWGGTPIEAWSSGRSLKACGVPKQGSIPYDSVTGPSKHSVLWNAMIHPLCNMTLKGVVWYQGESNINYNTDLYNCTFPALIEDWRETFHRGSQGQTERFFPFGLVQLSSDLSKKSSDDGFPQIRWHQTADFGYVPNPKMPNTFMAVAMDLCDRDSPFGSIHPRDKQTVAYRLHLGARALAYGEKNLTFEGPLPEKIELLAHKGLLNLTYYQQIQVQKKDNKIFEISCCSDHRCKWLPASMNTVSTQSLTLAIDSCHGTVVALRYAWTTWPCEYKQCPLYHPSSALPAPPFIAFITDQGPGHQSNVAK
mABHD4 FP = inhibits mouse alpha/beta hydrolase domain 4. Q8VD66. purified mABHD4, FP-Rh probe fluorescence polarization. inhibition, % at 8.92 µM. actives 0.54% (n = 370,000);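 active means inhibition exceeding the mean over every tested compound plus 3 SD, cut at about 30% in these data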
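Test system: mABHD4 protein | Buffer or medium: HEPES pH 7.0 buffer, 150 mM NaCl, 0.01% Pluronic F-127 | Probe or stimulus: FP-Rh fluorescent activity-based probe, added after compound pre-incubation | Timing: Pre-incubation 45 min, probe exposure 60 min, at 25 °C | Technique: Fluorescence polarization, excitation 525 nm, emission 598 nm, BODIPY TMR filters | Repeats: Single well per compound (singlicate)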
PRMT1 inh = PRMT1 (human) inhibition, primary screen; recombinant PRMT1, activity-based probe fluorescence polarization; actives 1.3% (n = 370,000); Q99873; inhibition, % at 2.79 µM;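 active means inhibition above about 21% made by adding two undisclosed values, limit read from the data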
HTRA1 inh conf = HTRA1 (human) inhibition, confirmation; shares compounds with HTRA1 inh; recombinant HTRA1, FP-rhodamine activity-based probe, fluorescence polarization; inhibition, % at 5.96 µM; actives 66% (n = 1,600);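 active means mean inhibition over three repeats above a set limit taken from the earlier primary screen, cut at about 37% in these data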;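 further: inhibitors block probe binding so polarization drops and inhibition rises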
Hits are given with their value; 0 = inactive; - = no result shown.

SMILES | HTRA1 inh | TCR CD3 inh | SIAE primary | mABHD4 FP | PRMT1 inh | HTRA1 inh conf
O=C(NCCc1ccccc1)c1ccc(S(=O)(=O)N2CCCCC2)cc1 | 0 | 0 | 0 | 0 | 0 | -
CCOC(=O)c1c2c(n(-c3ccc(OC)cc3)c1C)C(=O)C(=O)c1ccccc1-2 | 47 | - | - | - | - | 45
COC(=O)c1cc(C)sc1NC(=O)CN1CCN(C(=O)C2CCCO2)CC1 (stereo not given) | 0 | 0 | 0 | 0 | 0 | -
COc1cc(Cl)cc(/C=N\NC(=O)c2ccc3c(c2)OCO3)c1O | 0 | 0 | 0 | 0 | 0 | -
Cc1ccc(Nc2c(-c3ccccn3)nc3cc(C)ccn23)cc1 | 44 | 0 | 0 | 0 | 0 | 61
Cc1cccc(C)c1Nc1nnc(SC(C)C(=O)Nc2c(C)n(C)n(-c3ccccc3)c2=O)s1 (stereo not given) | 0 | 0 | 0 | 0 | 0 | -
COc1ccc(NC(=O)CC2Nc3cccc4cccc(c34)NC2=O)cc1 (stereo not given) | 52 | 0 | 0 | 0 | 0 | 0
COC(=O)CCC(=O)OC1(C)C(=O)C2=CN(Cc3ccc(OC)cc3)C(c3ccc(OC)cc3)=CC2=C(Br)C1=O (stereo not given) | 0 | 0 | 0 | 0 | 0 | -
O=C(NN1C(=O)/C(=C\c2ccc(O)c([N+](=O)[O-])c2)SC1=S)c1ccccc1Cl | 0 | 0 | 0 | 0 | 0 | -
COc1c(O)c(O)c2oc(-c3ccccc3)cc(=O)c2c1OC | 46 | 0 | 0 | 0 | 0 | 60
Cc1nc(NC(=O)/C=C/c2ccccc2)n[nH]1 | 0 | 0 | 0 | 0 | 0 | -
O=C(O)CCNc1cc(N2CCN(C(=O)c3ccco3)CC2)c2noc3c2c1C(=O)c1ccccc1-3 | 46 | 34 | 30 | 49 | 25 | 0
Cc1[nH][nH]c(=O)c1C(c1ccc(-c2ccc(Cl)c(Cl)c2)o1)c1c(C)[nH][nH]c1=O | 40 | 0 | 21 | 0 | 0 | 37
CCN(CC)c1ccc(N)cc1 | 44 | - | - | - | - | 66
O=Cc1ccc(O)c2ncccc12 | 36 | - | - | - | - | 60
CCOc1ccccc1/C=C/c1nc2ccccc2[nH]c1=O | 40 | 0 | 0 | 0 | 0 | 0
O=C(Nc1ccc(Cc2ccncc2)cc1)c1cccc([N+](=O)[O-])c1 | 0 | 0 | 0 | 0 | 0 | -
CC(=O)c1cccc(NC(=O)C(C)OC(=O)CCN=C2NS(=O)(=O)c3ccccc32)c1 (stereo not given) | 90 | 0 | 0 | 0 | 0 | 0
CN1CCN(C(c2ccccn2)c2cc(Cl)c3cccnc3c2O)CC1 (stereo not given) | 39 | 0 | 0 | 0 | 0 | 66
COc1ccc(CN2CC[C@@H](N3CCOCC3)[C@H](O)C2)cc1F | 0 | 0 | 0 | 0 | 0 | -
CCCCC(=O)NC(c1ccc(C(C)C)cc1)c1ccc2cccnc2c1O (stereo not given) | 56 | 0 | 0 | 0 | 0 | 53
COC(=O)C1=C(C)NC(=O)/C1=C\c1cc(C)n(-c2cc(C)cc(C)c2)c1C | 53 | 0 | 0 | 0 | 0 | 0
Cc1ccccc1OCCC(=O)Nc1cc(S(=O)(=O)N2CCOCC2)ccc1OC(C)C | 0 | 0 | 0 | 0 | 0 | -
COc1cccc(/C=N/NC(=O)c2c(C)nc3ccc(Br)cn23)c1O | 54 | - | - | - | - | 52
CC1(C)CC2CC(C)(CN2S(=O)(=O)c2ccc(C(=O)Nc3ccc(Cl)c(S(=O)(=O)N4CCOCC4)c3)cc2)C1 (stereo not given) | 0 | 0 | 0 | 0 | 0 | -
SMILES | HTRA1 inh | TCR CD3 inh | SIAE primary | mABHD4 FP | PRMT1 inh | HTRA1 inh conf
COc1cccc(/C=N/NC(=O)N/N=C/c2cccc(OC)c2O)c1O | 60 | 0 | 0 | 0 | 0 | 85
COc1cccc(/C=N/NC(=O)c2nc(-c3ccccc3)cc(-c3ccccc3)n2)c1O | 43 | 0 | 0 | 0 | 0 | 57
CCOc1ccc2c(ccc(/C=C/c3cc(C)c4cccnc4c3O)[n+]2C)c1 | 64 | - | - | - | - | 90
CCOC(=O)C1=C(COC(=O)/C=C/c2cccc(OC)c2)NC(=O)NC1C (stereo not given) | 0 | 0 | 0 | 0 | 0 | -
Cc1cc(C)c2c(c1)NC(C(=O)O)C1CC=CC21 (stereo not given) | 74 | 29 | 20 | 56 | 32 | 70
CCOC(=O)N1CCN(C(=O)CSC2=NS(=O)(=O)c3ccccc3N2)CC1 | 0 | 0 | 0 | 0 | 0 | -
Cc1cc(C)c(-c2csc(NC(=O)C3=COCCO3)n2)c(C)c1 | 0 | 0 | 0 | 0 | 0 | -
CS(=O)(=O)c1cccc(C(=O)Nc2ccc(-c3nc4ccccc4[nH]3)cc2)c1 | 0 | 0 | 0 | 0 | 0 | -
Oc1ccc(C23CC4CC(CC(C4)C2)C3)cc1O | 59 | 0 | 0 | 0 | 0 | 81
FC(F)(F)c1cnc(NNC(=S)Nc2ccccc2)c(Cl)c1 | 47 | 0 | 0 | 0 | 0 | 0
Cc1ccc(S(=O)(=O)N2CCOCC2)cc1NC(=O)c1cc(-c2ccccn2)nc2ccccc12 | 0 | 0 | 0 | 0 | 0 | -
Cc1ccn2c(Nc3ccc4c(c3)OCO4)c(-c3ccccn3)nc2c1 | 64 | 0 | 25 | 0 | 0 | 75
CCc1nc2ccc(C(=O)Nc3cc(-c4ccccc4)ccc3OC)cn2c1N(C)Cc1ccc(Cl)cc1 | - | 0 | 0 | 0 | 0 | -
Cc1nn(Cc2ccc(C(=O)Nc3nc4c(C)cccc4s3)o2)c(C)c1Br | 0 | 0 | 0 | 0 | 0 | -
CC(C)(C)OC(=O)N1CCC2(CC1)C(C#N)=C(N)OC1=C2C(=O)CCC1 | 0 | 0 | 0 | 0 | 0 | -

Source: PubChem (The Scripps Research Institute Molecular Screening Center)
